Laboratory results: ChEMBL document CHEMBL1145811, “Synthesis and antibacterial activity of a novel series of acylides: 3-O-(3-pyridyl)acetylerythromycin A derivatives” (J Med Chem, 2003)
≈ marks a conversion by molar mass, not a printed value.

What was measured:
Haemophilus influenzae [1] = test: In vitro minimum inhibitory concentration for antibacterial activity against Haemophilus influenzae ATCC 33533 (ampicillin-resistant strain that produces beta-lactamase); type: functional
How it was run: (§1)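 Agar dilution MIC determined by the Japan Society of Chemotherapy standard method for aerobic bacteria.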

Streptococcus pneumoniae [2] = test: In vitro minimum inhibitory concentration for antibacterial activity against erythromycin-susceptible strain Streptococcus pneumoniae IID553; type: functional
How it was run: (§2)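 MIC by agar dilution following the Japan Society of Chemotherapy standard method for aerobic bacteria. S. aureus 209P-JC and S. pneumoniae IID553 are erythromycin-susceptible strains.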

Streptococcus pneumoniae [3] = test: In vitro minimum inhibitory concentration for antibacterial activity against Streptococcus pneumoniae 211 (MLSb-resistant strain encoded by the erm(B) gene); type: functional; how it was run: as §1
Staphylococcus aureus [4] = test: In vitro minimum inhibitory concentration for antibacterial activity against Staphylococcus aureus SR138 (constitutively MLSb-resistant strain encoded by the erm(A) gene); type: functional; how it was run: as §1
Haemophilus influenzae [5] = test: In vitro minimum inhibitory concentration for antibacterial activity against Haemophilus influenzae ATCC 43095 (ampicillin-susceptible strain that does not produce beta-lactamase); type: functional; how it was run: as §1
Streptococcus pneumoniae [6] = test: In vitro minimum inhibitory concentration for antibacterial activity against Streptococcus pneumoniae 210 (efflux-resistant strain encoded by the mef(A) gene); type: functional; how it was run: as §1
Staphylococcus aureus [7] = test: In vitro minimum inhibitory concentration for antibacterial activity against erythromycin-susceptible strain Staphylococcus aureus […]; type: functional; how it was run: as §2
Mus musculus [8] = test: Effective dose in vivo, in mouse inoculated intraperitoneally with 1.47*10e3 CFU of erythromycin susceptible strain Streptococcus pneumoniae IID553; type: functional; conditions: ip
How it was run: (§3)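 Mouse protection test: mice were infected intraperitoneally with erythromycin-susceptible S. aureus Smith or S. pneumoniae IID553. Compounds were given orally 1 h after inoculation.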

Mus musculus [9] = test: Effective dose in vivo, in mouse inoculated intraperitoneally with 5.80*10e7 CFU of erythromycin susceptible strain Staphylococcus aureus Smith; type: functional; conditions: ip; how it was run: as §3
Staphylococcus aureus [10] = test: In vitro minimum inhibitory concentration for antibacterial activity against Staphylococcus aureus B1 (inducibly MLSb-resistant strain encoded by the erm(C) gene); type: functional; how it was run: as §1
Staphylococcus aureus [11] = test: In vitro minimum inhibitory concentration for antibacterial activity against erythromycin susceptible strain Staphylococcus aureus Smith; type: functional
Streptococcus pneumoniae [12] = test: In vitro minimum inhibitory concentration for antibacterial activity against erythromycin susceptible strain Streptococcus pneumoniae IID553; type: functional
[13] = Maximum concentration in the lung of mice following a single oral dose of 10 mg/kg (data represent mean in 3 mice); type: ADME, organism-based; parameters: dose 10 mg/kg, route oral; conditions: mouse
How it was run: (§4)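 Mice received a single 10 mg/kg oral dose. Serum and lung were sampled for drug levels. Cmax is in µg/mL and AUC over 0–8 h is in µg·h/mL. Values are the mean of three mice.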

Mus musculus [14] = test: Survival rate of mouse inoculated intraperitoneally with 5.05*10e7 CFU of erythromycin-susceptible strain Streptococcus pneumoniae IID553 after treatment with 0.3 mg of compound; type: functional
How it was run: (§5)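 Mouse protection test: mice were infected intraperitoneally with 5.05 × 10^7 CFU/mouse, then given the macrolide orally 1 h after inoculation. Survival was recorded as the read-out.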

[15] = Maximum concentration in the serum of mice following a single oral dose of 10 mg/kg (data represent mean in 3 mice); type: ADME, organism-based; parameters: dose 10 mg/kg, route oral; conditions: mouse; how it was run: as §4
[16] = Area under the curve was determined for the compound from the lung of mice following a single oral dose of 10 mg/kg (data represent mean in 3 mice); type: ADME, organism-based; parameters: dose 10 mg/kg, route oral; conditions: mouse, read-out: AUC 0-8; how it was run: as §4
[17] = Area under the curve was determined for the compound from the serum of mice following a single oral dose of 10 mg/kg (data represent mean in 3 mice); type: ADME, organism-based; parameters: dose 10 mg/kg, route oral; conditions: mouse, read-out: AUC 0-8; how it was run: as §4
Mus musculus [18] = test: Survival rate of mouse inoculated intraperitoneally with 5.05*10e7 CFU of erythromycin-susceptible strain Streptococcus pneumoniae IID553 after treatment with 3 mg of compound; type: functional; how it was run: as §5
Mus musculus [19] = test: Effective dose in vivo, in mouse inoculated intraperitoneally with 5.09*10e7 CFU of erythromycin susceptible strain Staphylococcus aureus Smith; type: functional; conditions: ip; how it was run: as §3
Mus musculus [20] = test: Effective dose in vivo, in mouse inoculated intraperitoneally with 7.05*10e2 CFU of erythromycin susceptible strain Streptococcus pneumoniae IID553; type: functional; conditions: ip; how it was run: as §3

Row | Structure (SMILES) | MIC (Haemophilus influenzae [1]) [µg/mL] | MIC (Streptococcus pneumoniae [2]) [µg/mL] | MIC (Streptococcus pneumoniae [3]) [µg/mL] | MIC (Staphylococcus aureus [4]) [µg/mL] | MIC (Haemophilus influenzae [5]) [µg/mL] | MIC (Streptococcus pneumoniae [6]) [µg/mL] | MIC (Staphylococcus aureus [7]) [µg/mL] | ED50 (Mus musculus [8]) [mg/kg] | ED50 (Mus musculus [9]) [mg/kg] | MIC (Staphylococcus aureus [10]) [µg/mL] | MIC (Staphylococcus aureus [11]) [µg/mL] | MIC (Streptococcus pneumoniae [12]) [µg/mL] | Cmax [13] [ng/mL] | Survival rate (Mus musculus [14]) [%] | Cmax [15] [ng/mL] | AUC [16] [ng·h/mL] | AUC [17] [ng·h/mL] | Survival rate (Mus musculus [18]) [%] | ED50 (Mus musculus [19]) [mg/kg] | ED50 (Mus musculus [20]) [mg/kg]
1 | CC[C@H]1OC(=O)[C@H](C)[C@@H](OC(=O)Cc2cccnc2)[C@H](C)[C@@H](OC2O[C@H](C)C[C@H](N(C)C)[C@H]2O)[C@@](C)(OC)C[C@@H](C)C(=O)[C@H](C)[C@H]2OC(=O)O[C@@]21C (some centres undefined) | 3.13 (≈ 4.26 µM) | 0.05 (≈ 0.068 µM) | > 100 | > 100 | 3.13 (≈ 4.26 µM) | 0.2 (≈ 0.272 µM) | 0.2 (≈ 0.272 µM) | 51.1 | 17.5 | 0.39 (≈ 0.531 µM) | 0.2 (≈ 0.272 µM) | 0.05 (≈ 0.068 µM) |  |  |  |  |  |  |  | 
2 | CC[C@H]1OC(=O)[C@H](C)[C@@H](OC(=O)Cc2cccnc2)[C@H](C)[C@@H](OC2O[C@H](C)C[C@H](N(C)C)[C@H]2O)[C@@](C)(OC)C[C@@H](C)C(=O)[C@H](C)[C@H]2NC(=O)O[C@@]21C (some centres undefined) | 3.13 (≈ 4.26 µM) | 0.05 (≈ 0.0681 µM) | > 100 | > 100 | 3.13 (≈ 4.26 µM) | 0.1 (≈ 0.136 µM) | 0.05 (≈ 0.0681 µM) | 17.5 | 6.99 | 0.39 (≈ 0.531 µM) | 0.2 (≈ 0.273 µM) | 0.05 (≈ 0.0681 µM) |  |  |  |  |  |  |  | 
3 | CC[C@H]1OC(=O)[C@H](C)[C@@H](OC(=O)Cc2cccnc2)[C@H](C)[C@@H](OC2O[C@H](C)C[C@H](N(C)C)[C@H]2O)[C@@]2(C)C[C@@H](C)[C@H](OC(=O)O2)[C@H](C)[C@H]2OC(=O)O[C@@]21C (some centres undefined) | 0.78 (≈ 1.04 µM) | 0.025 (≈ 0.0334 µM) | 100 (≈ 134 µM) | > 100 | 0.78 (≈ 1.04 µM) | 0.1 (≈ 0.134 µM) | 0.1 (≈ 0.134 µM) |  |  | 0.2 (≈ 0.267 µM) |  |  | 1350 | 30 | 120 | 2460 | 230 | 90 |  | 
4 | CC[C@H]1OC(=O)[C@H](C)[C@@H](O[C@H]2C[C@@](C)(OC)[C@@H](O)[C@H](C)O2)[C@H](C)[C@@H](O[C@@H]2O[C@H](C)C[C@H](N(C)C)[C@H]2O)[C@](C)(O)C[C@@H](C)CN(C)[C@H](C)[C@@H](O)[C@]1(C)O [AZITHROMYCIN] | 1.56 (≈ 2.08 µM) | 0.1 (≈ 0.134 µM) | > 100 | > 100 | 1.56 (≈ 2.08 µM) | 0.78 (≈ 1.04 µM) | 0.39 (≈ 0.521 µM) |  |  | > 100 | 0.78 (≈ 1.04 µM) | 0.1 (≈ 0.134 µM) |  | 50 |  |  |  | 100 | 15.7 | 13.9
5 | CC[C@H]1OC(=O)[C@H](C)[C@@H](O[C@H]2C[C@@](C)(OC)[C@@H](O)[C@H](C)O2)[C@H](C)[C@@H](O[C@@H]2O[C@H](C)C[C@H](N(C)C)[C@H]2O)[C@](C)(OC)C[C@@H](C)C(=O)[C@H](C)[C@@H](O)[C@]1(C)O [CLARITHROMYCIN] | 3.13 (≈ 4.18 µM) | 0.05 (≈ 0.0668 µM) | > 100 | > 100 | 6.25 (≈ 8.36 µM) | 0.78 (≈ 1.04 µM) | 0.1 (≈ 0.134 µM) | 13.5 | 7.6 | > 100 | 0.2 (≈ 0.267 µM) | 0.025 (≈ 0.0334 µM) | 14100 | 50 | 1210 | 30400 | 1310 | 100 |  | 
6 | CC[C@H]1OC(=O)[C@H](C)[C@@H](O[C@H]2C[C@@](C)(OC)[C@@H](O)[C@H](C)O2)[C@H](C)[C@@H](O[C@@H]2O[C@H](C)C[C@H](N(C)C)[C@H]2O)[C@](C)(O)C[C@@H](C)C(=O)[C@H](C)[C@@H](O)[C@]1(C)O [ERYTHROMYCIN] |  |  |  |  |  |  |  |  |  |  | 0.2 (≈ 0.273 µM) | 0.1 (≈ 0.136 µM) |  |  |  |  |  |  | 56.6 | 111
